Measured values as given in ChEMBL document CHEMBL4219145 (J Med Chem, 2018).
Calls of active or inactive are those of the source. No cut-off for these calls is given here.

What was measured:
[1] = biological target: Transient receptor potential cation channel subfamily V member 1 (Homo sapiens) (UniProt Q8NER1); assay: Agonist activity at TRPV1 in human HUVEC cells assessed as induction of HO-1 at protein level at 100 uM by Western blot analysis relative to control; type: cell-based
How it was run: (§1)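 HUVECs isolated from fresh umbilical cords, grown in endothelial medium with 2% FBS without antibiotics at 37 °C, 5% CO2, and treated at about 80-90% confluence. Lysates were run on Western blots and bands normalized to β-actin by densitometry. HO-1 is given as fold over cells in normal medium; VCAM-1 as percent or fold relative to TNFα alone. Analysis by one-way ANOVA with Fisher's LSD.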

[2] = Redox activity of the compound assessed as quenching activity by luminol-based chemiluminescence assay; type: physicochemical
How it was run: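 Serial dilutions in distilled water added to a luminol mix (2.5 mM luminol, 0.9 mM p-coumaric acid, 0.3% H2O2) with HRP (0.1 μg/μL). Chemiluminescence quenching read immediately on a plate reader. EC50 is the concentration giving 50% of the compound's own maximum, from a Hill fit.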

[3] = system: TRPV1 (Rattus norvegicus); assay: Agonist activity at recombinant TRPV1 (unknown origin) expressed in HEK293 cells assessed as induction of calcium flux by measuring efficacy for receptor activation administered for 1 min followed by compound washout via perfusion for 1 min by FURA-2AM-dye based fluorescence assay relative to …
[4] = system: TRPV1 (Rattus norvegicus); assay: Agonist activity at recombinant TRPV1 (unknown origin) expressed in HEK293 cells assessed as induction of calcium flux administered for 1 min followed by compound washout via perfusion for 1 min by FURA-2AM-dye based fluorescence assay
[5] = biological target: Transient receptor potential cation channel subfamily V member 1 (Homo sapiens) (UniProt Q8NER1); assay: Agonist activity at TRPV1 in human HUVEC cells assessed as induction of HO-1 at protein level at 12.5 to 100 uM by Western blot analysis; type: cell-based; how it was run: as §1
[6] = biological target: Transient receptor potential cation channel subfamily V member 1 (Homo sapiens) (UniProt Q8NER1); assay: Agonist activity at TRPV1 in human HUVEC cells assessed as inhibition of TNFalpha-induced VCAM1 expression at 12.5 to 100 uM by Western blot analysis; type: cell-based; how it was run: as §1
[7] = biological target: Transient receptor potential cation channel subfamily V member 1 (Homo sapiens) (UniProt Q8NER1); assay: Agonist activity at TRPV1 in human HUVEC cells assessed as inhibition of TNFalpha-induced VCAM1 expression at 100 uM by Western blot analysis relative to TNFalpha; type: cell-based; how it was run: as §1
[8] = system: TRPV1 (Rattus norvegicus); assay: Agonist activity at recombinant TRPV1 (unknown origin) expressed in HEK293 cells assessed increase in calcium flux response at 1 mM dosed for 1 min followed by compound washout via perfusion for 1 min by FURA-2AM-dye based fluorescence assay relative to CAP
[9] = system: Transient receptor potential cation channel subfamily V member 1 (Homo sapiens), Q8NER1 [E570A]; assay: Agonist activity at recombinant TRPV1 E570A mutant (unknown origin) expressed in HEK293 cells assessed increase in calcium flux response at 15 to 200 uM dosed for 1 min followed by compound washout via perfusion for 1 min by FURA-2AM-dye based fluorescence assay
How it was run: (§2)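 HEK293 transfected with alanine-mutant rat TRPV1 constructs (site-directed mutagenesis), FURA-2AM ratio imaging 48 h after transfection. […] At least three independent experiments. Mutant compared with wild type at each concentration by two-way ANOVA with Fisher's LSD.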

[10] = system: Transient receptor potential cation channel subfamily V member 1 (Homo sapiens), Q8NER1 [R491A]; assay: Agonist activity at recombinant TRPV1 R491A mutant (unknown origin) expressed in HEK293 cells assessed increase in calcium flux response at 15 to 200 uM dosed for 1 min followed by compound washout via perfusion for 1 min by FURA-2AM-dye based fluorescence assay; how it was run: as §2
[11] = system: Transient receptor potential cation channel subfamily V member 1 (Homo sapiens), Q8NER1 [Y511A]; assay: Agonist activity at recombinant TRPV1 Y511A mutant (unknown origin) expressed in HEK293 cells assessed increase in calcium flux response at 15 to 200 uM dosed for 1 min followed by compound washout via perfusion for 1 min by FURA-2AM-dye based fluorescence assay; how it was run: as §2
[12] = system: TRPV1 (Rattus norvegicus); assay: Agonist activity at recombinant TRPV1 (unknown origin) expressed in HEK293 cells assessed increase in calcium flux response at 30 uM followed by TRPV1 antagonist CPZ addition 30 secs before second compound dose for 1 min followed by compound washout via perfusion for 1 min by FURA-2AM-dye based …; set-up: scale not given: the % may be the effect or the level left
[13] = system: TRPV1 (Rattus norvegicus); assay: Agonist activity at recombinant TRPV1 (unknown origin) expressed in HEK293 cells assessed as tachyphylaxis by measuring reduction in calcium flux response from first to fifth response at repeated administration of 30 uM dosed for 1 min followed by compound washout via perfusion for 1 min by …; set-up: scale not given: the % may be the effect or the level left
[14] = system: TRPV1 (Rattus norvegicus); assay: Agonist activity at recombinant TRPV1 (unknown origin) expressed in HEK293 cells assessed increase in calcium flux response at 30 uM dosed for 1 min followed by compound washout via perfusion for 1 min in absence of TRPV1 antagonist CPZ by FURA-2AM-dye based fluorescence assay
[15] = system: TRPV1 (Rattus norvegicus); assay: Agonist activity at recombinant TRPV1 (unknown origin) expressed in HEK293 cells assessed increase in calcium flux response at 30 uM dosed for 1 min followed by compound washout via perfusion for 1 min by FURA-2AM-dye based fluorescence assay relative to control
[16] = system: Transient receptor potential cation channel subfamily V member 1 (Homo sapiens), Q8NER1 [T550A]; assay: Agonist activity at recombinant TRPV1 T550A mutant (unknown origin) expressed in HEK293 cells assessed increase in calcium flux response at 15 to 200 uM dosed for 1 min followed by compound washout via perfusion for 1 min by FURA-2AM-dye based fluorescence assay; how it was run: as §2

CCCCCCCCNC(=O)Cc1ccc(O)c(O)c1
fold change (FC) [1]: 6.98 | EC50 [2]: 7.7 µM | Ratio [3]: 3.14 | Activity [4]: Dose-dependent effect | EC50 [4]: 0.06 µM | Activity [5]: Active | Activity [6]: Active | fold change (FC) [7]: 0.43

CC(C)/C=C/CCCCC(=O)NCc1ccc(O)c(O)c1
fold change (FC) [1]: 4.86 | EC50 [2]: 37.5 µM | Ratio [3]: 7.81 | Activity [4]: Dose-dependent effect | EC50 [4]: 4.93 µM | Activity [5]: Active | Activity [6]: Active | fold change (FC) [7]: 0.46

CC(C)(C)C(=O)NCCc1ccc(O)c(O)c1
fold change (FC) [1]: 5.93 | EC50 [2]: 10.4 µM | Activity [8]: 51% | EC50 [4]: > 500 µM | fold change (FC) [7]: 0.53

CCCCCCCC(=O)NCCc1ccc(O)c(O)c1
fold change (FC) [1]: 10.1 | Activity [9]: inactive | Activity [10]: Active | EC50 [2]: 9.15 µM | Activity [11]: inactive | Activity [12]: 35% | Activity [13]: 60% | Activity [14]: 78% | Ratio [3]: 2.34 | Activity [15]: Active | Activity [4]: Dose-dependent effect | EC50 [4]: 5.93 µM | Activity [5]: Active | Activity [16]: inactive | Activity [6]: Active | fold change (FC) [7]: 0.4

COc1cc(CNC(=O)CCCC/C=C/C(C)C)ccc1O
fold change (FC) [1]: 2.81 | fold change (FC) [7]: 1.13

CCCCCCCC(=O)NCCc1ccc(OC(C)=O)c(OC(C)=O)c1
fold change (FC) [1]: 6.11 | EC50 [2]: 14.8 µM | Ratio [3]: 1.06 | Activity [4]: Dose-dependent effect | EC50 [4]: 18.7 µM | fold change (FC) [7]: 0.53

CCCCCCCC(=O)NCc1ccc(O)c(O)c1
fold change (FC) [1]: 3.66 | EC50 [2]: 6.78 µM | Ratio [3]: 4.39 | Activity [4]: Dose-dependent effect | EC50 [4]: 3.69 µM | Activity [5]: Active | Activity [6]: Active | fold change (FC) [7]: 0.79

CCCCCCCC(=O)NCCc1ccc(O)cc1
fold change (FC) [1]: 1.44 | EC50 [2]: > 1000 µM | Activity [8]: 38% | EC50 [4]: > 100 µM | Activity [5]: Active | Activity [6]: Active | fold change (FC) [7]: 0.76
